Data taken from ChEMBL document CHEMBL1154901, “Quassidines A-D, bis-beta-carboline alkaloids from the stems of Picrasma quassioides” (J Nat Prod, 2010).

How the values were obtained:
RAW264.7 [1] = experiment: Antiinflammatory activity in mouse RAW264.7 cells assessed as inhibition of LPS-induced TNFalpha production by ELISA; assay type: functional, cell-based
Outline: (§1)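 RAW 264.7 cells in RPMI 1640, seeded at 5 × 10^5 cells/mL and cultured 1 h. Compound in DMSO was co-added with LPS (final 1 µg/mL). After 6 h culture, supernatant TNF-α and IL-6 were quantified with mouse ELISA kits. LPS-only and DMSO-only (no LPS) wells served as references.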

RAW264.7 [2] = experiment: Antiinflammatory activity in mouse RAW264.7 cells assessed as inhibition of LPS-induced IL-6 production by ELISA; assay type: functional, cell-based; outline: as §1
RAW264.7 [3] = experiment: Antiinflammatory activity in mouse RAW264.7 assessed as inhibition LPS-induced nitric oxide production cells after 24 hrs; assay type: functional, cell-based; conditions: RAW264.7, 24 h
Outline: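 RAW 264.7 cells in RPMI 1640 with 10% heat-inactivated FBS, seeded at 5 × 10^5 cells/mL and cultured 1 h. Compound in DMSO was added at various concentrations together with LPS (final 1 µg/mL), then incubated 24 h. Supernatant nitrite was measured with Griess reagent (1% sulfanilamide in 5% H3PO4 plus 0.1% naphthylethylene diamine) at 540 nm. Inhibitory rate versus LPS-only wells.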

RAW264.7 [4] = experiment: Cytotoxicity against mouse RAW264.7 cells after 24 hrs by MTT assay; assay type: cell-based; conditions: raw264.7, 24 h
Outline: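 RAW 264.7 macrophages seeded at 5 × 10^5 cells/mL in RPMI 1640 with 10% FBS. Compound in DMSO was added with LPS 1 µg/mL. Viability was read by MTT mitochondrial reduction colorimetric assay after 24 h exposure.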

IC50 (RAW264.7 [1]) [µM] | IC50 (RAW264.7 [2]) [µM] | IC50 (RAW264.7 [3]) [µM] | SMILES | Activity (RAW264.7 [4])
85.6 | – | – | C[C@]12CCC(=O)C=C1CC[C@@H]1[C@@H]2[C@@H](O)C[C@@]2(C)[C@H]1CC[C@]2(O)C(=O)CO [HYDROCORTISONE] | –
88.4 | > 100 | 89.4 | COc1cccc2c1[nH]c1c([C@@H]3CC[C@H]3c3ncc(OC)c4c3[nH]c3ccccc34)ncc(OC)c12 [QUASSIDINE A] | –
– | – | – | COc1cccc2c1[nH]c1c(CCC(O)c3nccc4c3[nH]c3ccccc34)ncc(OC)c12 (configuration not stated) [QUASSIDINE B] | Toxic
– | – | – | COc1cnc(CCC(O)c2nccc3c2[nH]c2ccccc23)c2[nH]c3ccccc3c12 (configuration not stated) [QUASSIDINE C] | Toxic
> 100 | > 100 | > 100 | COc1cccc2c1[nH]c1c(CCC(OC)c3nccc4c3[nH]c3ccccc34)ncc(OC)c12 (configuration not stated) [QUASSIDINE D] | –

SMILES | IC50 (RAW264.7 [1]) [µM] | IC50 (RAW264.7 [2]) [µM] | IC50 (RAW264.7 [3]) [µM] | Activity (RAW264.7 [4])
COc1cccc2c1[nH]c1c(CCC(OC)C(=O)c3nccc4c3[nH]c3ccccc34)ncc(OC)c12 (configuration not stated) [PICRASIDINE C] | > 100 | > 100 | 89.9 | –
